Measurements published in ChEMBL document CHEMBL2311344, “Development of an in vivo active, dual EP1 and EP3 selective antagonist based on a novel acyl sulfonamide bioisostere” (Bioorg Med Chem Lett, 2013).
Blank lines part the entries; values can stand above or below the compound they belong to. The source made the active and inactive calls. No cut-off for these calls is given here.

Legend:
[1] = biological target: Prostaglandin E2 receptor EP4 subtype (Mus musculus, UniProt P32240); assay: Antagonist activity at mouse EP4 receptor
In short: (§1)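 Affinity at mouse EP2, EP3 and EP4 is given as pKI. Signalling through mouse TP is given as pIC50. Mean ± SEM of at least three independent experiments, each run in triplicate.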

[2] = biological target: T1, Prostaglandin E2 receptor EP1 subtype (Mus musculus, UniProt P35375); assay: Antagonist activity at mouse EP1 receptor expressed in CHOK1 cells assessed as inhibition of 17PTPGE2-induced calcium influx; assay type: functional, cell-based, CHO-K1
T1 sequence (P35375 whole entry): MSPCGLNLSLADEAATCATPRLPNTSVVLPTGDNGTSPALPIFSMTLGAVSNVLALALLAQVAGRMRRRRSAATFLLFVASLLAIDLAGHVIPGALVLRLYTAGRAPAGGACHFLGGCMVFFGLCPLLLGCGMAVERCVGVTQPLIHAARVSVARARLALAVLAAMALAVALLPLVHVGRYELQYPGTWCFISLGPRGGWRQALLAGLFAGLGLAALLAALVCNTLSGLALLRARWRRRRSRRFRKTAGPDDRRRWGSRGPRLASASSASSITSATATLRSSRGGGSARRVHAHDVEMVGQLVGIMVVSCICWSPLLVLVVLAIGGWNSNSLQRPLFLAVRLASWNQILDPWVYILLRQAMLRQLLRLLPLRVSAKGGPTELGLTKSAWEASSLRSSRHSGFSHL
In short: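 CHOk1 cells expressing mouse EP1 were treated with six antagonist concentrations, then challenged with a concentration range of the EP1 agonist 17-phenyl-ω-trinor PGE2. pKD/KD came from transformed Schild regression of the concentration-response curves. Mean ± SEM of at least two independent experiments, each in duplicate.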

[3] = biological target: Prostaglandin E2 receptor EP2 subtype (Mus musculus, UniProt Q62053); assay: Antagonist activity at mouse EP2 receptor; in short: as §1
Thromboxane A2 receptor = biological target: T2, Thromboxane A2 receptor (Mus musculus, UniProt P30987); assay: Antagonist activity at mouse TP receptor; in short: as §1
T2 sequence (P30987 whole entry): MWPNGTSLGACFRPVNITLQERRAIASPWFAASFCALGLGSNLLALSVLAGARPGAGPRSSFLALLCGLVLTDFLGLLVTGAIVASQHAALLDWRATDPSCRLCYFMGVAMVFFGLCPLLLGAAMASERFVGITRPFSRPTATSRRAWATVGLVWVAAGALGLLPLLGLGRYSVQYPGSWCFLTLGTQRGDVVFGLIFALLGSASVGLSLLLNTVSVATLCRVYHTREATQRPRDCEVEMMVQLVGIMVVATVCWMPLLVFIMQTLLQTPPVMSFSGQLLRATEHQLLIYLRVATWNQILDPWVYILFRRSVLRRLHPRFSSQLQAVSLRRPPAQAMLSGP

[4] = biological target: T3, Prostaglandin E2 receptor EP3 subtype (Mus musculus, UniProt P30557); assay: Antagonist activity at mouse EP3 receptor; in short: as §1
T3 sequence (P30557 whole entry): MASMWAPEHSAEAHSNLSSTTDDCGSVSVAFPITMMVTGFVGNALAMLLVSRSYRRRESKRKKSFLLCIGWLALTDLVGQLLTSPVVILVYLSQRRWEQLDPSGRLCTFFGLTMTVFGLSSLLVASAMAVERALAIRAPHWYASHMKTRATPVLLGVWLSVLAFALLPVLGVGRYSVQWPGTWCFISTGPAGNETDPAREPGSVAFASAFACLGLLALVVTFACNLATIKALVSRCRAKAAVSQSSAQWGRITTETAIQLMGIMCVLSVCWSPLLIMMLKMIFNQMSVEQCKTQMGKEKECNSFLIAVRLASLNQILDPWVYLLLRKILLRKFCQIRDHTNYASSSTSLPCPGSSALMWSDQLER

[5] = Drug metabolism in mouse liver microsomes assessed as cytochrome P450-mediated benzylic oxidation; assay type: ADME, Microsome
Mus musculus [6] = assay: Antihypertensive activity in mouse assessed as effect on phenylephrine-induced vasopressor activity at 5 mg/kg, sc administered 2 hrs prior to phenylephrine-challenge; assay type: functional, organism-based; parameters: dose 5 mg/kg
In short: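 In the same anesthetized, carotid/jugular-cannulated mouse preparation, phenylephrine 10 μg/kg was given as an IV bolus 2 h after 5 mg/kg sc pretreatment. The change in arterial pressure served as the non-EP vasoconstriction control.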

Plasma = assay: Fraction unbound in mouse plasma; assay type: ADME, cell-free
Mus musculus [7] = assay: Tmax in mouse at 5 mg/kg, sc; assay type: ADME, organism-based; parameters: dose 5 mg/kg, route subcutaneous; conditions: in vivo
In short: (§2)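 Subcutaneous dose of 5 mg/kg in mice (n = 3). Plasma sampled intermittently to build a concentration-time profile. Cmax, tmax and AUC were taken from that profile.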

[8] = Drug metabolism in mouse liver microsomes assessed as cytochrome P450-mediated methylene linker oxidation; assay type: ADME, Microsome
Mus musculus [9] = assay: Antihypertensive activity in mouse assessed as 17PTPGE2-induced mean arterial pressure at 5 mg/kg, sc administered 2 hr prior to 17PTPGE2-challenge (reference value: 50.3 +/- 5.5 mmHg); assay type: functional, Artery; conditions: route subcutaneous
In short: (§3)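 Mice were anesthetized, with the left common carotid artery and right jugular vein cannulated. Arterial pressure was recorded directly via the carotid catheter. Test agent or vehicle was given 5 mg/kg sc. After 2 h, an IV bolus went through the jugular catheter: 20 μg/kg 17-phenyl-ω-trinor PGE2 (EP1) or 10 μg/kg sulprostone (EP3). Read-out was change in MAP. n = 3 per group; two-tailed Student's t test.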

[10] = Drug metabolism in mouse liver microsomes assessed as esterase-mediated sulfonamide hydrolysis; assay type: ADME, Microsome
Mus musculus [11] = assay: Cmax in mouse at 5 mg/kg, sc; assay type: ADME, organism-based; parameters: dose 5 mg/kg, route subcutaneous; conditions: in vivo; in short: as §2
Mus musculus [12] = assay: Antihypertensive activity in mouse assessed as sulprostone-induced mean arterial pressure at 5 mg/kg, sc administered 2 hr prior to sulprostone-challenge (reference value: 53.3 +/- 2.3 mmHg); assay type: functional, Artery; conditions: route subcutaneous; in short: as §3
Mus musculus [13] = assay: AUC in mouse at 5 mg/kg, sc; assay type: ADME, organism-based, Plasma; parameters: dose 5 mg/kg, route subcutaneous; conditions: in vivo; in short: as §2
[14] = biological target: T4, Prostaglandin E2 receptor EP1 subtype (Mus musculus) (UniProt P35375); assay: Antagonist activity at mouse EP1 receptor expressed in CHOK1 cells assessed as inhibition of 17PTPGE2-induced calcium influx at >100 uM; assay type: functional, cell-based; conditions: CHO-K1
T4 sequence (whole entry): T1 sequence (P35375 whole entry)

[15] = Drug metabolism in mouse liver microsomes assessed as cytochrome P450-mediated oxidation; assay type: ADME, Microsome
[16] = Drug metabolism in mouse liver microsomes assessed as esterase-mediated hydrolysis; assay type: ADME, Microsome
[17] = Volume of distribution at steady state in mouse at 1 mg/kg, iv; assay type: ADME, organism-based; parameters: dose 1 mg/kg, route intravenous; conditions: in vivo, read-out: Vdss
In short: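 Mouse plasma pharmacokinetics after a single intravenous 1 mg/kg dose. Systemic plasma clearance and volume of distribution predicted at steady state were derived from the IV data. A separate oral arm at 10 mg/kg was used for bioavailability.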

[18] = Half life in mouse at 1 mg/kg, iv; assay type: ADME, organism-based; parameters: dose 1 mg/kg, route intravenous; conditions: in vivo
In short: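 Single intravenous dose of 1 mg/kg given to mice. Half-life was derived from systemic plasma levels. Plasma clearance (CLp) and steady-state volume of distribution (Vss) came from the same study. A separate 10 mg/kg oral arm was run for bioavailability.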

[19] = Plasma clearance in mouse at 1 mg/kg, iv; assay type: ADME, organism-based; parameters: dose 1 mg/kg, route intravenous
In short: (§4)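 Mice were dosed IV at 1 mg/kg or orally at 10 mg/kg. From plasma, the following were derived: systemic plasma clearance, Vss, t1/2 and oral bioavailability (%F).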

[20] = Oral bioavailability in mouse at 10 mg/kg; assay type: ADME, organism-based; conditions: in vivo; in short: as §4

Chain of Prostaglandin E2 receptor EP4 subtype (P32240 whole entry): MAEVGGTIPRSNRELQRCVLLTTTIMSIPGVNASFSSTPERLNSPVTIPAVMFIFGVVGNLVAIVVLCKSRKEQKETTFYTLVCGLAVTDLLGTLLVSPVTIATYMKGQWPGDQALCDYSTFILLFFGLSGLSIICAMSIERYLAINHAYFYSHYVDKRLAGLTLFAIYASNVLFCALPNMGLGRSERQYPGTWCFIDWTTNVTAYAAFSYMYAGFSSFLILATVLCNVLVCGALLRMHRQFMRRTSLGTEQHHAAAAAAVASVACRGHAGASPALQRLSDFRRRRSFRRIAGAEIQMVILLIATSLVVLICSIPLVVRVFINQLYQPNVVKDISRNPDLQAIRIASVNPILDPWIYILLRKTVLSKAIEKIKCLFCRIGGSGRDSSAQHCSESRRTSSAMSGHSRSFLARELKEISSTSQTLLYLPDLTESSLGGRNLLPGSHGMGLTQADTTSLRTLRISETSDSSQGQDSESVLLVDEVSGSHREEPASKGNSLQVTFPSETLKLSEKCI
Chain of Prostaglandin E2 receptor EP2 subtype (Q62053 whole entry): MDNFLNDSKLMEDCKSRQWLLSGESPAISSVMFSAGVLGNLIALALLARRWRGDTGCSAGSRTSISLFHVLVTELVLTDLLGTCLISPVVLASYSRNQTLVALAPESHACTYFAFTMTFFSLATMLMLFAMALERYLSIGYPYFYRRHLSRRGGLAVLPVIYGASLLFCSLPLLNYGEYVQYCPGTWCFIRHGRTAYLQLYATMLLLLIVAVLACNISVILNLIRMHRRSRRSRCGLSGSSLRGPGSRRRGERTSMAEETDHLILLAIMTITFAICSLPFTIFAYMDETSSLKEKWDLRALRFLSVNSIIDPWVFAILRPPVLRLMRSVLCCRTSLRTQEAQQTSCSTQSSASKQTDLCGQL

Compound: Cc1ccc(S(=O)(=O)NC(=O)c2cccc(Cc3cc(Cl)ccc3OCc3ccc(Cl)cc3F)n2)cc1
Ki [1]: > 1 µM
Kd ([2]; read-out: Kd): 0.214 µM
Ki [3]: > 1 µM
pIC50 (Thromboxane A2 receptor): < 6
Ki [4]: > 1 µM

Compound: O=C(NS(=O)(=O)c1ccc(Cl)cc1)c1cccc(Cc2cc(Cl)ccc2OCc2ccc(Cl)cc2F)n1
Drug metabolism [5]: Active
Activity (Mus musculus [6]): inactive
Fu (Plasma): 0.004
Tmax (Mus musculus [7]): 2 h
Ki [1]: > 1 µM
Kd ([2]; read-out: Kd): 0.0407 µM
Ki [3]: > 1 µM
Drug metabolism [8]: Active
Activity (Mus musculus [9]): 27 mmHg
Drug metabolism [10]: Active
Cmax (Mus musculus [11]): 504 nM
pIC50 (Thromboxane A2 receptor): < 6
Ki [4]: 0.107 µM
Activity (Mus musculus [12]): 32 mmHg
AUC (Mus musculus [13]): 7.508 µM·h

Compound: CCCS(=O)(=O)NC(=O)c1cccc(Cc2cc(Cl)ccc2OCc2ccc(Cl)cc2F)n1
Ki [1]: > 1 µM
Ki [3]: > 1 µM
pIC50 (Thromboxane A2 receptor): < 6
Ki [4]: > 1 µM
Activity [14]: inactive

Compound: O=C(NS(=O)(=O)c1cc(Cl)ccc1Cl)c1cccc(Cc2cc(Cl)ccc2OCc2ccc(Cl)cc2F)n1
Ki [1]: > 1 µM
Kd ([2]; read-out: Kd): 0.0537 µM
Kd ([2]; read-out: pKd (converted)): 0.0562 µM
Ki [3]: > 1 µM
pIC50 (Thromboxane A2 receptor): < 6
Ki [4]: 0.204 µM

Compound: CCN(CC)C(=O)c1cccc(Cc2cc(Cl)ccc2OCc2ccc(Cl)cc2F)n1
Ki [1]: > 1 µM
Kd ([2]; read-out: Kd): 0.447 µM
Ki [3]: > 1 µM
pIC50 (Thromboxane A2 receptor): < 6
Ki [4]: > 1 µM

Compound: CCC(C)NC(=O)c1cccc(Cc2cc(Cl)ccc2OCc2ccc(Cl)cc2F)n1 (stereo not drawn)
Ki [1]: > 1 µM
Kd ([2]; read-out: Kd): 1.38 µM
Ki [3]: > 1 µM
pIC50 (Thromboxane A2 receptor): < 6
Ki [4]: > 1 µM

Compound: O=C(NS(=O)(=O)c1ccc(Cl)c(Cl)c1)c1cccc(Cc2cc(Cl)ccc2OCc2ccc(Cl)cc2F)n1
Ki [1]: > 1 µM
Kd ([2]; read-out: Kd): 0.214 µM
Ki [3]: > 1 µM
pIC50 (Thromboxane A2 receptor): < 6
Ki [4]: 0.0661 µM

The remaining lines, values ahead:

Ki [1]: > 1 µM
Kd ([2]; read-out: Kd): 0.912 µM
Ki [3]: > 1 µM
pIC50 (Thromboxane A2 receptor): < 6
Ki [4]: > 1 µM
Compound: O=C(NC1CCC1)c1cccc(Cc2cc(Cl)ccc2OCc2ccc(Cl)cc2F)n1

Ki [1]: > 1 µM
Kd ([2]; read-out: Kd): 15.8 µM
Ki [3]: > 1 µM
pIC50 (Thromboxane A2 receptor): < 6
Ki [4]: > 1 µM
Compound: O=C(c1cccc(Cc2cc(Cl)ccc2OCc2ccc(Cl)cc2F)n1)N1CCCC1

Ki [1]: > 1 µM
Kd ([2]; read-out: Kd): 2.63 µM
Ki [3]: > 1 µM
pIC50 (Thromboxane A2 receptor): < 6
Ki [4]: > 1 µM
Compound: NC(=O)c1cccc(Cc2cc(Cl)ccc2OCc2ccc(Cl)cc2F)n1

Ki [1]: > 1 µM
Kd ([2]; read-out: Kd): 0.549 µM
Ki [3]: > 1 µM
pIC50 (Thromboxane A2 receptor): < 6
Ki [4]: > 1 µM
Compound: O=C(NCC1CC1)c1cccc(Cc2cc(Cl)ccc2OCc2ccc(Cl)cc2F)n1

Ki [1]: > 1 µM
Kd ([2]; read-out: Kd): 2.19 µM
Ki [3]: > 1 µM
pIC50 (Thromboxane A2 receptor): < 6
Ki [4]: > 1 µM
Compound: O=C(NC1CC2CCC1C2)c1cccc(Cc2cc(Cl)ccc2OCc2ccc(Cl)cc2F)n1 (stereo not drawn)

Fu (Plasma): 0.01
Ki [1]: > 1 µM
Kd ([2]; read-out: Kd): 0.302 µM
Drug metabolism [15]: Active
Ki [3]: > 1 µM
Drug metabolism [16]: Active
pIC50 (Thromboxane A2 receptor): < 6
Ki [4]: 0.214 µM
Compound: CC(C)CNC(=O)c1cccc(Cc2cc(Cl)ccc2OCc2ccc(Cl)cc2F)n1

Ki [1]: > 1 µM
Kd ([2]; read-out: Kd): 4.36 µM
Ki [3]: > 1 µM
pIC50 (Thromboxane A2 receptor): < 6
Ki [4]: > 1 µM
Compound: CC(C)(C)NC(=O)c1cccc(Cc2cc(Cl)ccc2OCc2ccc(Cl)cc2F)n1

Fu (Plasma): 0.005
Ki [1]: > 1 µM
Kd ([2]; read-out: Kd): 0.0479 µM
Ki [3]: 1.74 µM
Vd [17]: 0.9 L/kg
half-life [18]: 1.08 h
Ki [4]: > 1 µM
clearance [19]: 59.2 mL/min/kg
bioavailability [20]: 13.8%
Compound: O=C(O)c1cccc(Cc2cc(Cl)ccc2OCc2ccc(Cl)cc2F)n1
